Test results: ChEMBL document CHEMBL3425438, “Investigation of (E)-3-[4-(2-Oxo-3-aryl-chromen-4-yl)oxyphenyl]acrylic Acids as Oral Selective Estrogen Receptor Down-Regulators” (J Med Chem, 2015)
Values after ≈ are worked out from the molar mass of the structure shown.

Columns and labels:
Estrogen receptor [1] = target: T1, Estrogen receptor (Homo sapiens, UniProt P03372); assay: Binding affinity to ER alpha (unknown origin) by LanthaScreen TR-FRET competitive binding assay
T1 sequence (P03372 whole entry): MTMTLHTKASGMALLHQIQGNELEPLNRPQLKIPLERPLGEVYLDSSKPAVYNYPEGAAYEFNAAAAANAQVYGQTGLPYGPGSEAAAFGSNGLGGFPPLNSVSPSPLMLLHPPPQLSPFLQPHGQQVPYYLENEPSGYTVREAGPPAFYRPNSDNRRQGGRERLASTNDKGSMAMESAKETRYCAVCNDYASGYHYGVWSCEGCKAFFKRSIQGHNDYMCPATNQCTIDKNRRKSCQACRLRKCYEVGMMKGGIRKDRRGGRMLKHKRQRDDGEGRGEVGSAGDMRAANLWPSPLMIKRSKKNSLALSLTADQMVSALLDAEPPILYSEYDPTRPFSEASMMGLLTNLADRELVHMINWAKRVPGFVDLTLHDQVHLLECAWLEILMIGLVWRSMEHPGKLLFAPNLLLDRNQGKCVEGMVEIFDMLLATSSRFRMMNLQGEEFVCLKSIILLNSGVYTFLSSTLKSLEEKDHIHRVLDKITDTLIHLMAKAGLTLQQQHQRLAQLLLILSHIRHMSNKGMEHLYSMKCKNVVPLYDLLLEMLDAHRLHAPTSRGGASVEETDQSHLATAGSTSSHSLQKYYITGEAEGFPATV
Outline: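 LanthaScreen TR-FRET ERα competitive binding; 12-point half-log concentration response; TR-FRET emission ratio read on microplate reader; IC50 reported.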

Estrogen receptor [2] = target: T1, Estrogen receptor; assay: Suppression of ER alpha in human MCF7 cells after 24 hrs by immunostaining analysis; assay type: cell-based
Estrogen receptor [3] = target: T1, Estrogen receptor; assay: Antagonist activity at ER alpha in human MCF7 cells assessed as inhibition of estradiol-induced PR expression treated for 24 hrs after incubation with estradiol for 30 mins by laser scanning imaging cytometer analysis; assay type: cell-based
MCF7 = assay: Inhibition of cell proliferation in human MCF7 cells after 7 days by laser scanning imaging cytometer analysis; assay type: functional, cell-based; conditions: MCF7, 168 h
Outline: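 MCF-7 cells plated in reduced-serum medium the day before; concentration response for 7 days; cell number by nucleic acid stain, read on laser scanning imaging cytometer; EC50 for decrease in proliferation.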

[4] = Octanol-buffer partition coefficient, log D of the compound at ratio of 1:100 at pH 7.4 by shake-flask method; assay type: physicochemical
[5] = Dissociation constant, pKa of the compound by potentiometric analysis […] phenol; assay type: physicochemical
Outline: (§1)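 pKa (acid and phenol) by potentiometric titration.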

[6] = Thermodynamic solubility of the compound in 0.1 M aqueous phosphate buffer at 25 degC at pH 7.4 after 24 hrs; assay type: physicochemical; conditions: read-out: Therm_solubility
[7] = target: Voltage-gated inwardly rectifying potassium channel KCNH2 (Homo sapiens, UniProt Q12809); assay: Inhibition of hERG channel by electrophysiology; assay type: toxicity
Voltage-gated inwardly rectifying potassium channel KCNH2, sequence (Q12809 whole entry): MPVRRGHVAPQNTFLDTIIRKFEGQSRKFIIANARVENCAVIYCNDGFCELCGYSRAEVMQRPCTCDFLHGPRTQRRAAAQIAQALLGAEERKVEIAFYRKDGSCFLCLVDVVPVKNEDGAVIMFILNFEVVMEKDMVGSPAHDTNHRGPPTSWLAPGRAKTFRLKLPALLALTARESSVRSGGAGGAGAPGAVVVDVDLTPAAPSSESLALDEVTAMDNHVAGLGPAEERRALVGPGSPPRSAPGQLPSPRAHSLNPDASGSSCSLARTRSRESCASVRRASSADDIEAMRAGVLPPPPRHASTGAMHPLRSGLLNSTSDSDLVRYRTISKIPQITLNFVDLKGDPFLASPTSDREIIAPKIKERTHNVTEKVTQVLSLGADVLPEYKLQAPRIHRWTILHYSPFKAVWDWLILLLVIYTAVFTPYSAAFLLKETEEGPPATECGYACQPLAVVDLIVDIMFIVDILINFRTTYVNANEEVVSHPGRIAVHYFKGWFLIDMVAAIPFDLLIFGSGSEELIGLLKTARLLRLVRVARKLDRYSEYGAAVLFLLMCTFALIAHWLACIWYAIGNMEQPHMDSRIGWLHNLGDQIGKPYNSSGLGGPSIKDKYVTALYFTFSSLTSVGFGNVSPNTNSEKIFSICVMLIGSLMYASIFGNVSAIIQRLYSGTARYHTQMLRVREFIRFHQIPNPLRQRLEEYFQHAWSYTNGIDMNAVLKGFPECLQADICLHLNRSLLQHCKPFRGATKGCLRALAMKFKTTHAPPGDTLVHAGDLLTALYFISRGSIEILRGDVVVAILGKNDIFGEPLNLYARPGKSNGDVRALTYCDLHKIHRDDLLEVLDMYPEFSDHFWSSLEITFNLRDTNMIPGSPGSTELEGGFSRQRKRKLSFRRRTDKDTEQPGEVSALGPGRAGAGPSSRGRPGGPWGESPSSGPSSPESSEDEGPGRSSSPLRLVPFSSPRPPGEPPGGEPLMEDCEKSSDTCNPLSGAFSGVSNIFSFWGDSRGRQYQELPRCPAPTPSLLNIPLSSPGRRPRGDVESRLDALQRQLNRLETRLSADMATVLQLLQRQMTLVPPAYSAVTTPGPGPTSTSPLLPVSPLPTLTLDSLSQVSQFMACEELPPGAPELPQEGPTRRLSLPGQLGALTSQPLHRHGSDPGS

[8] = Apparent permeability from apical to basolateral side in human Caco2 cells; assay type: ADME, cell-based; conditions: Caco-2
[9] = Free plasma concentration in human by LC-UV-MS analysis; assay type: ADME, cell-free
Outline: (§2)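 Equilibrium dialysis in plasma of the matching species at 37 °C; free and bound concentrations quantified by LC-UV-MS; reported as % free.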

[10] = Free plasma concentration in mouse by LC-UV-MS analysis; assay type: ADME, cell-free; outline: as §2
[11] = Free plasma concentration in rat by LC-UV-MS analysis; assay type: ADME, cell-free; outline: as §2
[12] = Intrinsic clearance in human hepatocytes measured per 10^6 cells; assay type: ADME, cell-based, Hepatocyte; conditions: read-out: CLH
[13] = Intrinsic clearance in mouse hepatocytes measured per 10^6 cells; assay type: ADME, cell-based, Hepatocyte; conditions: read-out: CLH
[14] = Intrinsic clearance in rat hepatocytes measured per 10^6 cells; assay type: ADME, cell-based, Hepatocyte; conditions: read-out: CLH
[15] = Clearance in Alderley Park Han Wistar rat at 0.5 mg/kg, iv; assay type: ADME, organism-based; design: dose 0.5 mg/kg, route intravenous; conditions: in vivo
[16] = Volume of distribution at steady state in Alderley Park Han Wistar rat at 0.5 mg/kg, iv; assay type: ADME, organism-based; design: dose 0.5 mg/kg, route intravenous; conditions: in vivo, read-out: Vdss
Outline: (§3)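 Fed CD-1 mice or Alderley Park Han Wistar rats, two animals per study; IV 0.5 mg/kg as aqueous solution of DMSO and cyclodextrin; clearance and Vss derived.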

[17] = Oral bioavailability in Alderley Park Han Wistar rat at 50 mg/kg using HPMC/tween suspension; assay type: ADME, organism-based; conditions: in vivo
Outline: (§4)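 Fed Han Wistar rats, two per study; oral HPMC/tween suspension at 1, 5 or 50 mg/kg as stated per line; IV reference 0.5 mg/kg in aqueous DMSO/cyclodextrin.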

[18] = Drug metabolism in rat hepatocytes assessed as formation of glucuronide conjugates by LC-UV-MS analysis; assay type: ADME, cell-based, Hepatocyte
[19] = Drug metabolism in rat hepatocytes assessed as formation of sulphate metabolite by LC-UV-MS analysis; assay type: ADME, cell-based, Hepatocyte
[20] = Drug metabolism in rat hepatocytes assessed as formation of acyl glucuronide conjugates by LC-UV-MS analysis; assay type: ADME, cell-based, Hepatocyte
[21] = Dissociation constant, pKa of the compound in acidic medium by potentiometric analysis; assay type: physicochemical; outline: as §1
[22] = Clearance in CD-1 mouse at 0.5 mg/kg, iv; assay type: ADME, organism-based; design: dose 0.5 mg/kg, route intravenous; conditions: in vivo
[23] = Volume of distribution at steady state in CD-1 mouse at 0.5 mg/kg, iv; assay type: ADME, organism-based; design: dose 0.5 mg/kg, route intravenous; conditions: in vivo, read-out: Vdss; outline: as §3
[24] = Oral bioavailability in CD-1 mouse at 20 mg/kg using propylene glycol suspension; assay type: ADME, organism-based; conditions: in vivo
Outline: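 Fed CD-1 mice, two per study; oral 20 mg/kg propylene glycol suspension; IV reference 0.5 mg/kg aqueous DMSO/cyclodextrin.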

[25] = Oral bioavailability in Alderley Park Han Wistar rat at 2 mg/kg using propylene glycol solution; assay type: ADME, organism-based; conditions: in vivo
Outline: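 Fed Han Wistar rats, two per study; oral 2 mg/kg propylene glycol solution; IV reference 0.5 mg/kg aqueous DMSO/cyclodextrin.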

[26] = Oral bioavailability in Alderley Park Han Wistar rat at 5 mg/kg using HPMC/tween suspension; assay type: ADME, organism-based; conditions: in vivo; outline: as §4
[27] = Oral bioavailability in CD-1 mouse at 50 mg/kg using 0.5% polysorbate suspension; assay type: ADME, organism-based; conditions: in vivo
Outline: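 Fed CD-1 mice, two per study; oral 50 mg/kg 0.5% polysorbate suspension; IV reference 0.5 mg/kg aqueous DMSO/cyclodextrin.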

[28] = Oral bioavailability in Alderley Park Han Wistar rat at 1 mg/kg using 5% DMSO, 95% of a 30% aqueous cyclodextrin solution; assay type: ADME, organism-based; conditions: in vivo
Outline: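 Fed Han Wistar rats, two per study; oral 1 mg/kg solution in 5% DMSO, 95% of a 30% aqueous cyclodextrin solution; IV reference 0.5 mg/kg in aqueous DMSO/cyclodextrin.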

[29] = Drug metabolism in rat hepatocytes assessed as oxidation metabolite formation by LC-UV-MS analysis; assay type: ADME, cell-based, Hepatocyte

Compound | IC50 (Estrogen receptor [1]) [nM] | IC50 (Estrogen receptor [2]) [nM] | IC50 (Estrogen receptor [3]) [nM] | EC50 (MCF7) [nM] | logD [4] | pKa [5] | solubility thermodynamic at 24 h [6] [µM] | Papp A→B [8] [×10⁻⁶ cm/s] | fraction unbound [9] | fraction unbound [10] | fraction unbound [11] | hepatocyte CLint [12] [µL/min/1e6 cells] | hepatocyte CLint [13] [µL/min/1e6 cells] | hepatocyte CLint [14] [µL/min/1e6 cells] | clearance [15] [mL/min/kg] | Vd [16] [L/kg] | Vd [23] [L/kg] | other results
CC/C(=C(\c1ccccc1)c1ccc(/C=C/C(=O)O)cc1)c1ccccc1 |  |  |  | 300 |  |  |  |  | < 0.002 | 0.064 | < 0.0001 |  |  |  |  | 0.5 | 1.1 | bioavailability [27]: 62%; bioavailability [28]: 68%
Cc1cc(F)ccc1-c1c(Cc2ccc(/C=C/C(=O)O)cc2)c2ccc(CO)cc2oc1=O | 100 | 1000 |  |  | 1.2 |  |  |  |  |  |  | 14 |  | 81 |  |  |  | Drug metabolism [29]: metabolite_detected

Continued by falling IC50 (Estrogen receptor [1]), values first:

IC50 (Estrogen receptor [1]) [nM] | IC50 (Estrogen receptor [2]) [nM] | IC50 (Estrogen receptor [3]) [nM] | EC50 (MCF7) [nM] | logD [4] | pKa [5] | solubility thermodynamic at 24 h [6] [µM] | Papp A→B [8] [×10⁻⁶ cm/s] | fraction unbound [9] | fraction unbound [10] | fraction unbound [11] | hepatocyte CLint [12] [µL/min/1e6 cells] | hepatocyte CLint [13] [µL/min/1e6 cells] | hepatocyte CLint [14] [µL/min/1e6 cells] | clearance [15] [mL/min/kg] | Vd [16] [L/kg] | Vd [23] [L/kg] | Compound | other results
9 | 1280 |  |  |  |  |  |  |  |  |  |  |  |  |  |  |  | O=C(O)/C=C/c1ccc(Cc2c(-c3ccc(F)cc3)c(=O)oc3cc(O)ccc23)cc1 | Drug metabolism [18]: metabolite_detected; Drug metabolism [19]: metabolite_detected; Drug metabolism [20]: metabolite_detected
8.1 | 1180 | 1500 | 260 | 1.5 | 7.7 | 470 (≈ 187 µg/mL) | 10 | 0.012 | 0.012 | 0.0098 | 18 | 87 | 120 | 67 | 1.4 | 4.7 | O=C(O)/C=C/c1ccc(Cc2c(-c3ccccc3)c(=O)oc3cc(O)ccc23)cc1 | pKa [21]: 4.4; clearance [22]: 210 mL/min/kg; bioavailability [24]: 0%; bioavailability [25]: 0%; bioavailability [26]: 67%
0.5 | 2.7 | 3.9 | < 0.1 | 2.1 | 8.2 | 97 (≈ 48.3 µg/mL) | 15 | 0.0012 | 0.0084 | 0.0037 | 11 | 9 | 41 | 38 | 0.7 |  | Cc1cc(OC(F)(F)F)ccc1-c1c(Oc2ccc(/C=C/C(=O)O)cc2)c2ccc(O)cc2oc1=O | IC50 [7]: > 100000 nM; bioavailability [17]: 0%
